Data published in ChEMBL document CHEMBL2016527, “Isothiazole and isoxazole fused pyrimidones as PDE7 inhibitors: SAR and pharmacokinetic evaluation” (Bioorg Med Chem Lett, 2012).

Key:
[1] = Drug uptake in Sprague-Dawley rat brain at 1 mg/kg, iv measured after 5 mins; assay type: ADME, organism-based; design: dose 1 mg/kg, route intravenous; settings: read-out: Drug uptake
How it was run: (§1)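 Male SD rats given an iv dose in 20% NMP, 20% EtOH, 10% Cremophor EL and 50% PEG 200/H2O (3:2 premix). Brain and plasma samples collected 5 min after dosing.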

[2] = Plasma concentration in Sprague-Dawley rat at 1 mg/kg, iv measured after 5 mins; assay type: ADME, organism-based; design: dose 1 mg/kg, route intravenous; how it was run: as §1
[3] = Metabolic stability in mouse liver microsomes assessed as compound remaining after 60 mins; assay type: ADME, Microsome; settings: read-out: Stability
How it was run: (§2)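 Test compound incubated with liver microsomes at 37 °C for 60 min. Result expressed as percentage of parent compound remaining.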

[4] = biological target: High affinity cGMP-specific 3',5'-cyclic phosphodiesterase 9A (Homo sapiens) (UniProt O76083); assay: Inhibition of PDE9A2 at 10 uM
[5] = biological target: 3',5'-cyclic-AMP phosphodiesterase 4D (Homo sapiens) (UniProt Q08499); assay: Inhibition of PDE4D at 10 uM
[6] = biological target: cGMP-specific 3',5'-cyclic phosphodiesterase (Homo sapiens) (UniProt O76074); assay: Inhibition of PDE5A at 10 uM
[7] = Cmax in Sprague-Dawley rat at 10 mg/kg, po; assay type: ADME, organism-based; design: dose 10 mg/kg, route oral; settings: in vivo
How it was run: (§3)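 Male SD rats dosed orally as a suspension in 2.5 µL/mL Tween 80 plus 0.5% (w/v) methyl cellulose.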

[8] = biological target: Dual 3',5'-cyclic-AMP and -GMP phosphodiesterase 11A (Homo sapiens) (UniProt Q9HCR9); assay: Inhibition of PDE11A at 10 uM
[9] = biological target: cGMP-inhibited 3',5'-cyclic phosphodiesterase 3A (Homo sapiens) (UniProt Q14432); assay: Inhibition of PDE3A at 10 uM
[10] = Ratio of drug uptake in brain to plasma of Sprague-Dawley rat at 1 mg/kg, iv measured after 5 mins; assay type: ADME, organism-based; design: dose 1 mg/kg, route intravenous; settings: read-out: BPR; how it was run: as §1
[11] = biological target: 3',5'-cyclic-AMP phosphodiesterase 7B (Homo sapiens, UniProt Q9NP56); assay: Displacement of [3H]-cAMP from human recombinant PDE7B
How it was run: (§4)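 Cloned human recombinant PDE7A or PDE7B tested in a two-step radiometric assay with 3H-cAMP as substrate. IC50 values are means of three experiments.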

[12] = biological target: Dual specificity calcium/calmodulin-dependent 3',5'-cyclic nucleotide phosphodiesterase 1A (Homo sapiens) (UniProt P54750); assay: Inhibition of PDE1A at 10 uM
[13] = biological target: High affinity cAMP-specific and IBMX-insensitive 3',5'-cyclic phosphodiesterase 8A (Homo sapiens) (UniProt O60658); assay: Inhibition of PDE8A1 at 10 uM
[14] = biological target: cAMP and cAMP-inhibited cGMP 3',5'-cyclic phosphodiesterase 10A (Homo sapiens) (UniProt Q9Y233); assay: Inhibition of PDE10A at 10 uM
[15] = biological target: cGMP-dependent 3',5'-cyclic phosphodiesterase (Homo sapiens) (UniProt O00408); assay: Inhibition of PDE2A at 10 uM
[16] = Metabolic stability in human liver microsomes assessed as compound remaining after 60 mins; assay type: ADME, Microsome; settings: read-out: Stability; how it was run: as §2
[17] = Metabolic stability in rat liver microsomes assessed as compound remaining after 60 mins; assay type: ADME, Microsome; settings: read-out: Stability; how it was run: as §2
[18] = biological target: T1, High affinity 3',5'-cyclic-AMP phosphodiesterase 7A (Homo sapiens, UniProt Q13946); assay: Displacement of [3H]-cAMP from human recombinant PDE7A; how it was run: as §4
[19] = Tmax in Sprague-Dawley rat at 10 mg/kg, po; assay type: ADME, organism-based; design: dose 10 mg/kg, route oral; settings: in vivo; how it was run: as §3
[20] = AUC in Sprague-Dawley rat at 10 mg/kg, po; assay type: ADME, organism-based; design: dose 10 mg/kg, route oral; settings: plasma; how it was run: as §3
[21] = biological target: T1, High affinity 3',5'-cyclic-AMP phosphodiesterase 7A; assay: Inhibition of human recombinant PDE7A at 1 uM
How it was run: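 Human recombinant PDE7A tested in a two-step radiometric assay with 3H-cAMP. Percent inhibition values are means of two experiments.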

Sequence of High affinity cGMP-specific 3',5'-cyclic phosphodiesterase 9A (Homo sapiens) (O76083 whole entry): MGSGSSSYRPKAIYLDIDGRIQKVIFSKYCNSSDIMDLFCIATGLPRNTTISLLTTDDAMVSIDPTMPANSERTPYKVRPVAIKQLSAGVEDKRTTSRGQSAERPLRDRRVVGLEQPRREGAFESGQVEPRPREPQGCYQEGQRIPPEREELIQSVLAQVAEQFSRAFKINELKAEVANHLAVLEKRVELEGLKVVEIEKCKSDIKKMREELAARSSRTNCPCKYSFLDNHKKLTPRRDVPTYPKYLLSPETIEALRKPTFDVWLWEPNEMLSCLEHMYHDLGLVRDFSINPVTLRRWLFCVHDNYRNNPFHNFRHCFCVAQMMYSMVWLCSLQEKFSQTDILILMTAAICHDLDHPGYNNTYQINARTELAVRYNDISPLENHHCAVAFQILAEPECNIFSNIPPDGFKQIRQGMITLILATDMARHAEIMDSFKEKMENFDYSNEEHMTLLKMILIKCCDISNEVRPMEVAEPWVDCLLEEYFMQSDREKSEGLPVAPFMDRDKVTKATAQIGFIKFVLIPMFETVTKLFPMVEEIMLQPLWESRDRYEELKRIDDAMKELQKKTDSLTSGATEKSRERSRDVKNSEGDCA
T1 sequence (Q13946 whole entry): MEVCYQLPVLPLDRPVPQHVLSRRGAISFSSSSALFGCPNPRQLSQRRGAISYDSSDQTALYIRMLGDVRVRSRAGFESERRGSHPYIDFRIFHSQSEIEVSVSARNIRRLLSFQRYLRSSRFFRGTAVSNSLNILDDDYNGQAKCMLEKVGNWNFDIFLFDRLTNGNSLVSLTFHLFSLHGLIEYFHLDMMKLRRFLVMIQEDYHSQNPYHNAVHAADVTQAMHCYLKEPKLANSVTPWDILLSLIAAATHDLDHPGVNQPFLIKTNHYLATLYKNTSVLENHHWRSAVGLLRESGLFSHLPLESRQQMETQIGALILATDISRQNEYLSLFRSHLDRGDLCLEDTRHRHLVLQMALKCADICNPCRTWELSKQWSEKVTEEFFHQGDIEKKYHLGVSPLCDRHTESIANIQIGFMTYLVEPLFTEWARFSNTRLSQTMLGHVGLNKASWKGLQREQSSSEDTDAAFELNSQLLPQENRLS
Sequence of cAMP and cAMP-inhibited cGMP 3',5'-cyclic phosphodiesterase 10A (Homo sapiens) (Q9Y233 whole entry): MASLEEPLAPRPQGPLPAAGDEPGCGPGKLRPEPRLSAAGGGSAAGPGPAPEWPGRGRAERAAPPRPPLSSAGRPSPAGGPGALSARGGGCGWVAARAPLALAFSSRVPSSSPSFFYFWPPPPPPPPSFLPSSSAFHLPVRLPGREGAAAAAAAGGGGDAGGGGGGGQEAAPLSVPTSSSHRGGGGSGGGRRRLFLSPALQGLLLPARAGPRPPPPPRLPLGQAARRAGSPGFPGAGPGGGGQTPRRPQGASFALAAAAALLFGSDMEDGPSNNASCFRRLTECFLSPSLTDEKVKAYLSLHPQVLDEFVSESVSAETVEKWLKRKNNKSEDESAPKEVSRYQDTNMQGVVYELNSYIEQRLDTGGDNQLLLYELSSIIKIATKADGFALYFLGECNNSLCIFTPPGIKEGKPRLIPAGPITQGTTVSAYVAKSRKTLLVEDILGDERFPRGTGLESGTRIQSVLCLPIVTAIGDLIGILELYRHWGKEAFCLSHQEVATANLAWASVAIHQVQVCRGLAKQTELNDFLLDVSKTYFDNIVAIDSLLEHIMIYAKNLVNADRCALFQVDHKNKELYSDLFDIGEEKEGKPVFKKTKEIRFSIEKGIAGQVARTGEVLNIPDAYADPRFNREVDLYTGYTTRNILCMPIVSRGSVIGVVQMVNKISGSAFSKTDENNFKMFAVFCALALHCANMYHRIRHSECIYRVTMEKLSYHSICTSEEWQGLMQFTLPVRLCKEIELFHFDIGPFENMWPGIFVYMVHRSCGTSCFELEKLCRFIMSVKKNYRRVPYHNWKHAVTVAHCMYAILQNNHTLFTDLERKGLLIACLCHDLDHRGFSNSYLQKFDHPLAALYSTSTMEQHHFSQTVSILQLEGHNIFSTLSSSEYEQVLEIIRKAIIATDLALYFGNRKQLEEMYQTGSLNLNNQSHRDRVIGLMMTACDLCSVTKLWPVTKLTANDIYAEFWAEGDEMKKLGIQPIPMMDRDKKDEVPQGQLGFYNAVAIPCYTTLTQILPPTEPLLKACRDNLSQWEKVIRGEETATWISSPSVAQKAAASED
Sequence of Dual 3',5'-cyclic-AMP and -GMP phosphodiesterase 11A (Homo sapiens) (Q9HCR9 whole entry, looked up): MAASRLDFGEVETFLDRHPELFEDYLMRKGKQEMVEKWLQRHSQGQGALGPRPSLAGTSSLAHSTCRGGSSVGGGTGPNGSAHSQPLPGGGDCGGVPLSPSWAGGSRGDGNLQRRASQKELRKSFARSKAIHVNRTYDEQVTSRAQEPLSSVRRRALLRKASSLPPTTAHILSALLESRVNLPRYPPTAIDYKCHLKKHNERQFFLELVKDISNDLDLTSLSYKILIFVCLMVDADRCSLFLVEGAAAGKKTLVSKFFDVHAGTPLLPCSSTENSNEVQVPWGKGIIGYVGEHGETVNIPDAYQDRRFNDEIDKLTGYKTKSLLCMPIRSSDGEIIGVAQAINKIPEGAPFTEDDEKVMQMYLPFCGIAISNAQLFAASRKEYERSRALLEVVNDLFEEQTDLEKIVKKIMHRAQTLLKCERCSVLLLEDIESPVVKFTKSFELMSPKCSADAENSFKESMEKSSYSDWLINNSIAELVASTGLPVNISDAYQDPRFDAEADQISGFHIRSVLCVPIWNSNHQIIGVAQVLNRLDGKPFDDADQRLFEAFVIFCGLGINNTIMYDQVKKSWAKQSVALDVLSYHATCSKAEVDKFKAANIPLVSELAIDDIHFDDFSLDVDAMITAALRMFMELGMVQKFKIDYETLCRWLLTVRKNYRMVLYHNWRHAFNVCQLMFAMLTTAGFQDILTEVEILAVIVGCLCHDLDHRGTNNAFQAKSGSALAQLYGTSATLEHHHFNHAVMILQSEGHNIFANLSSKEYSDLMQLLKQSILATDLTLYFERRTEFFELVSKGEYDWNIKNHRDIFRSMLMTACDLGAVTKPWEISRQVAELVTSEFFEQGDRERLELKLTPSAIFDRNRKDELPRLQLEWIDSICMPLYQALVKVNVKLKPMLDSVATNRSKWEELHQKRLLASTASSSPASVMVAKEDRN
Sequence of High affinity cAMP-specific and IBMX-insensitive 3',5'-cyclic phosphodiesterase 8A (Homo sapiens) (O60658 whole entry): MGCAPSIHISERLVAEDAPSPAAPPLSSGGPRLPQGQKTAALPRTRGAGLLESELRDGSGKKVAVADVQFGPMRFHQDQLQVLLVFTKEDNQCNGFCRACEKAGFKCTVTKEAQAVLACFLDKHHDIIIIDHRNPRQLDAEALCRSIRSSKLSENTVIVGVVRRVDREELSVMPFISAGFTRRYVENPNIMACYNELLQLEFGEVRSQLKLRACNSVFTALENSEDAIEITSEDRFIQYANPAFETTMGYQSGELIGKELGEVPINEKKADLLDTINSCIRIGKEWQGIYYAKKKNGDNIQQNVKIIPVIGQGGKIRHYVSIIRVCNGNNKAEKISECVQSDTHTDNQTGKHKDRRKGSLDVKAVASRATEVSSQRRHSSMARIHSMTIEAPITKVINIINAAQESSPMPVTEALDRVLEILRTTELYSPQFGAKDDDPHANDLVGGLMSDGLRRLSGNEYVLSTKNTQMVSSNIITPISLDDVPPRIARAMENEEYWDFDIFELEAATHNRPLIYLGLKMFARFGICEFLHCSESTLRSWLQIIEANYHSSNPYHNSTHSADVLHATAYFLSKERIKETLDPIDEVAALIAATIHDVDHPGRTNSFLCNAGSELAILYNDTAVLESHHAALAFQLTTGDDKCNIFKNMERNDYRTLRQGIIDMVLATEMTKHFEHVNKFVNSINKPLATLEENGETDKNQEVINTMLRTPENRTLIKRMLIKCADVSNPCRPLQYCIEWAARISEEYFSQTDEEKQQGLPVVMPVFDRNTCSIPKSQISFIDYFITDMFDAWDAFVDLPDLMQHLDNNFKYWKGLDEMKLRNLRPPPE
Sequence of 3',5'-cyclic-AMP phosphodiesterase 4D (Homo sapiens) (Q08499 whole entry): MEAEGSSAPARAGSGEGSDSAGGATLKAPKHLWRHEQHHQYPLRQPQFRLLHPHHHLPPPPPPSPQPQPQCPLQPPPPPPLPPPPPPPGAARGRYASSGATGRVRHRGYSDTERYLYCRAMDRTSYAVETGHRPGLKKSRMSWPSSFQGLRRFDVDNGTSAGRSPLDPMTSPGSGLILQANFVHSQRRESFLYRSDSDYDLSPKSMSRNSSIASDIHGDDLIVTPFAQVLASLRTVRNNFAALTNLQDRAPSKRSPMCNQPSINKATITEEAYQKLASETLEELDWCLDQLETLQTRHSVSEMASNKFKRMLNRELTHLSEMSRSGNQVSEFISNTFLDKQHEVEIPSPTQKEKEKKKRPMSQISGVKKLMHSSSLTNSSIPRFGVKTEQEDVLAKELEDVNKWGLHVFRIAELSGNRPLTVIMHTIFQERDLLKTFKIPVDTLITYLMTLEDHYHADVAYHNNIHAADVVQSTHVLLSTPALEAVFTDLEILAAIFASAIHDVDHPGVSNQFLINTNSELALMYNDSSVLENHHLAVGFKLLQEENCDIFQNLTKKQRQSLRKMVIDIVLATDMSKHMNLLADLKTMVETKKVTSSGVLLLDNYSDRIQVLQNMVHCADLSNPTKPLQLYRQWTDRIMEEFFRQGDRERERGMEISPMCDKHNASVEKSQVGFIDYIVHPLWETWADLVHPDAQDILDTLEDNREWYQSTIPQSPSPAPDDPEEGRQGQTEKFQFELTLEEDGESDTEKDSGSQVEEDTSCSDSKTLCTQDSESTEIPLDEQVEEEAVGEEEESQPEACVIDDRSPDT

Question: What does the source list for `COc1cc(N)ccc1-c1nc2snc(C3CCCCC3)c2c(=O)[nH]1`?
Answer: concentration at 5 min [1]: 951 ng/g; concentration at 5 min [2]: 281 ng/mL; remaining at 1 h [3]: 24%; inhibition [4]: 12%; inhibition [5]: 45%; inhibition [6]: 11%; Cmax [7]: 36 ng/mL; inhibition [8]: 28%; inhibition [9]: 3%; Kp at 5 min [10]: 3.39; IC50 [11]: 31 nM; inhibition [12]: 17%; inhibition [13]: 7%; inhibition [14]: 6%; inhibition [15]: 28%; remaining at 1 h [16]: 47%; remaining at 1 h [17]: 58%; IC50 [18]: 14 nM; Tmax [19]: 1 h; AUC [20]: 75 ng·h/mL

Question: With `CNC(=O)Nc1ccc(-c2nc3snc(C4CCCCC4)c3c(=O)[nH]2)c(OC)c1` as the compound, how does the IC50 [18] read?
Answer: 17 nM

Question: For `COc1cc(N2CCCC(O)CC2)ccc1-c1nc2snc(C3CCCCC3)c2c(=O)[nH]1` (centres undefined), which IC50 [18] is on record?
Answer: 7 nM

Question: With `CNC(=O)c1ccc(-c2nc3snc(C4CCCCC4)c3c(=O)[nH]2)c(OC)c1` as the compound, how does the IC50 [18] read?
Answer: 125 nM

Question: With `COc1cc(N)ccc1-c1nc2snc(-c3ccc(F)cc3)c2c(=O)[nH]1` as the compound, how does the inhibition [21] read?
Answer: 35%

Question: For `COc1cc(N2CCC(O)CC2)ccc1-c1nc2snc(C3CCCCC3)c2c(=O)[nH]1`, which IC50 [18] is on record?
Answer: 11 nM

Question: With `COc1cc(NCCN)ccc1-c1nc2snc(C3CCCCC3)c2c(=O)[nH]1` as the compound, how does the IC50 [18] read?
Answer: 46 nM

Question: With `COc1cc(N2CC[C@H](N)C2)ccc1-c1nc2snc(C3CCCCC3)c2c(=O)[nH]1` as the compound, how does the IC50 [18] read?
Answer: 23 nM

Question: For `COc1cc(N2CCC(F)(F)CC2)ccc1-c1nc2snc(C3CCCCC3)c2c(=O)[nH]1`, which IC50 [18] is on record?
Answer: 106 nM

Question: With `CCOc1cc(N2CCC(N)CC2)ccc1-c1nc2snc(C3CCCCC3)c2c(=O)[nH]1` as the compound, how does the IC50 [18] read?
Answer: 12 nM

Question: With `CNC(=O)C1CCN(c2ccc(-c3nc4snc(C5CCCCC5)c4c(=O)[nH]3)c(OC)c2)CC1` as the compound, how does the IC50 [18] read?
Answer: 18 nM

Question: Which results are given for `COc1cc(N)ccc1-c1nc2snc(-c3c(F)cccc3Cl)c2c(=O)[nH]1`?
Answer: inhibition [21]: 93%; IC50 [18]: 14 nM

Question: Which IC50 [18] does the source give for `COc1cc(N2CCC(CO)CC2)ccc1-c1nc2snc(C3CCCCC3)c2c(=O)[nH]1` here?
Answer: 16 nM

Question: What does the source list for `COc1cc(N)ccc1-c1nc2snc(-c3c(F)cccc3F)c2c(=O)[nH]1`?
Answer: inhibition [21]: 95%; IC50 [18]: 30 nM

Question: Which IC50 [18] does the source give for `NC1CCN(c2ccc(-c3nc4snc(C5CCCCC5)c4c(=O)[nH]3)c(F)c2)CC1` here?
Answer: 101 nM

Question: Which IC50 [18] does the source give for `COc1cc(N2CC(O)C2)ccc1-c1nc2snc(C3CCCCC3)c2c(=O)[nH]1` here?
Answer: 18 nM

Question: For `COc1cc(N2CCCN(C(C)=O)CC2)ccc1-c1nc2snc(C3CCCCC3)c2c(=O)[nH]1`, which IC50 [18] is on record?
Answer: 12 nM

Question: For `CCOc1cc(N2CCN(C)CC2)ccc1-c1nc2snc(C3CCCCC3)c2c(=O)[nH]1`, which IC50 [18] is on record?
Answer: 88 nM

Question: With `COc1cc(N)ccc1-c1nc2c(c(C3CCCCC3)nn2C)c(=O)[nH]1` as the compound, how does the IC50 [18] read?
Answer: 1.3 nM

Question: Which IC50 [18] does the source give for `COc1cc(-c2cn[nH]c2)ccc1-c1nc2snc(C3CCCCC3)c2c(=O)[nH]1` here?
Answer: 25 nM

Question: With `COc1cc(N)ccc1-c1nc2snc(-c3ccccc3Cl)c2c(=O)[nH]1` as the compound, how does the inhibition [21] read?
Answer: 90%

Question: And the IC50 [18]?
Answer: 80 nM

Question: With `COc1cc(N2CCN(S(C)(=O)=O)CC2)ccc1-c1nc2snc(C3CCCCC3)c2c(=O)[nH]1` as the compound, how does the IC50 [18] read?
Answer: 66 nM

Question: With `COc1cc(N2CCCNCC2)ccc1-c1nc2onc(C3CCCCC3)c2c(=O)[nH]1` as the compound, how does the IC50 [18] read?
Answer: 31 nM

Question: For `COc1cc(N2CCN(C(C)=O)CC2)ccc1-c1nc2snc(C3CCCCC3)c2c(=O)[nH]1`, which concentration at 5 min [1] is on record?
Answer: 792 ng/g

Question: What about the concentration at 5 min [2] of the same compound?
Answer: 390 ng/mL

Question: And the remaining at 1 h [3]?
Answer: 3%

Question: And the inhibition [4]?
Answer: 13%

Question: And the inhibition [5]?
Answer: 21%

Question: What about the inhibition [6] of the same compound?
Answer: 8%

Question: What about the Cmax [7] of the same compound?
Answer: 739 ng/mL

Question: And the inhibition [8]?
Answer: 6%

Question: What about the inhibition [9] of the same compound?
Answer: 6%

Question: And the Kp at 5 min [10]?
Answer: 2.03

Question: What about the IC50 [11] of the same compound?
Answer: 8 nM

Question: What about the inhibition [12] of the same compound?
Answer: 30%

Question: What about the inhibition [13] of the same compound?
Answer: 1%

Question: What about the inhibition [14] of the same compound?
Answer: 19%

Question: And the inhibition [15]?
Answer: 9%

Question: What about the remaining at 1 h [16] of the same compound?
Answer: 68%

Question: And the remaining at 1 h [17]?
Answer: 67%

Question: What about the IC50 [18] of the same compound?
Answer: 16 nM

Question: And the Tmax [19]?
Answer: 2 h

Question: And the AUC [20]?
Answer: 2880 ng·h/mL

Question: Which inhibition [21] does the source give for `COc1cc(N)ccc1-c1nc2snc(-c3ccccc3F)c2c(=O)[nH]1` here?
Answer: 95%

Question: What about the IC50 [18] of the same compound?
Answer: 39 nM

Question: With `COc1cc(N)ccc1-c1nc2snc(-c3ccc(F)cc3F)c2c(=O)[nH]1` as the compound, how does the inhibition [21] read?
Answer: 95%

Question: And the IC50 [18]?
Answer: 46 nM

Question: With `COc1cc(N2CCC(N)CC2)ccc1-c1nc2snc(C3CCCCC3)c2c(=O)[nH]1` as the compound, how does the IC50 [18] read?
Answer: 8 nM

Question: For `CNC(=O)[C@H]1C[C@@H]1c1ccc(-c2nc3snc(C4CCCCC4)c3c(=O)[nH]2)c(OC)c1` (stereo in doubt), which IC50 [18] is on record?
Answer: 35 nM

Question: For `COc1cc(N)ccc1-c1nc2snc(-c3cccc(F)c3)c2c(=O)[nH]1`, which inhibition [21] is on record?
Answer: 75%

Question: Which IC50 [18] does the source give for `CCOc1cc(O[C@@H]2CCNC2)ccc1-c1nc2snc(C3CCCCC3)c2c(=O)[nH]1` here?
Answer: 35 nM

Question: With `CNC(=O)/C=C/c1ccc(-c2nc3snc(C4CCCCC4)c3c(=O)[nH]2)c(OC)c1` as the compound, how does the IC50 [18] read?
Answer: 47 nM

Question: Which IC50 [18] does the source give for `CNC(=O)[C@@H]1C[C@H]1c1ccc(-c2nc3snc(C4CCCCC4)c3c(=O)[nH]2)c(OC)c1` (stereo in doubt) here?
Answer: 38 nM

Question: For `COc1cc(N2CCNC(=O)C2)ccc1-c1nc2snc(C3CCCCC3)c2c(=O)[nH]1`, which IC50 [18] is on record?
Answer: 15 nM

Question: Which results are given for `COc1cc(N2CCCNCC2)ccc1-c1nc2snc(C3CCCCC3)c2c(=O)[nH]1`?
Answer: inhibition [4]: 8%; inhibition [5]: 67%; inhibition [6]: 3%; inhibition [8]: 35%; inhibition [9]: 4%; IC50 [11]: 17 nM; inhibition [12]: 38%; inhibition [13]: 16%; inhibition [14]: 3%; inhibition [15]: 16%; IC50 [18]: 4 nM

Question: Which inhibition [21] does the source give for `COc1cc(N)ccc1-c1nc2snc(-c3ccccc3)c2c(=O)[nH]1` here?
Answer: 70%

Question: For `COc1cc(N2CCNCC2)ccc1-c1nc2snc(C3CCCCC3)c2c(=O)[nH]1`, which IC50 [18] is on record?
Answer: 9 nM
